# PKD1 kinase inh: inhibitors of human PKD1 kinase, biochemical, fluorescence polarization; AID 797, 2007; PKD1 kinase fluorescence polarization assay; inhibition, % (test concentration not listed); hit rate 0.056% among 200,000; Serine/threonine-protein kinase D1 (Homo sapiens), Q15139; in the data active = inhibition above about 50%
# Target sequence (Q15139 whole entry, looked up): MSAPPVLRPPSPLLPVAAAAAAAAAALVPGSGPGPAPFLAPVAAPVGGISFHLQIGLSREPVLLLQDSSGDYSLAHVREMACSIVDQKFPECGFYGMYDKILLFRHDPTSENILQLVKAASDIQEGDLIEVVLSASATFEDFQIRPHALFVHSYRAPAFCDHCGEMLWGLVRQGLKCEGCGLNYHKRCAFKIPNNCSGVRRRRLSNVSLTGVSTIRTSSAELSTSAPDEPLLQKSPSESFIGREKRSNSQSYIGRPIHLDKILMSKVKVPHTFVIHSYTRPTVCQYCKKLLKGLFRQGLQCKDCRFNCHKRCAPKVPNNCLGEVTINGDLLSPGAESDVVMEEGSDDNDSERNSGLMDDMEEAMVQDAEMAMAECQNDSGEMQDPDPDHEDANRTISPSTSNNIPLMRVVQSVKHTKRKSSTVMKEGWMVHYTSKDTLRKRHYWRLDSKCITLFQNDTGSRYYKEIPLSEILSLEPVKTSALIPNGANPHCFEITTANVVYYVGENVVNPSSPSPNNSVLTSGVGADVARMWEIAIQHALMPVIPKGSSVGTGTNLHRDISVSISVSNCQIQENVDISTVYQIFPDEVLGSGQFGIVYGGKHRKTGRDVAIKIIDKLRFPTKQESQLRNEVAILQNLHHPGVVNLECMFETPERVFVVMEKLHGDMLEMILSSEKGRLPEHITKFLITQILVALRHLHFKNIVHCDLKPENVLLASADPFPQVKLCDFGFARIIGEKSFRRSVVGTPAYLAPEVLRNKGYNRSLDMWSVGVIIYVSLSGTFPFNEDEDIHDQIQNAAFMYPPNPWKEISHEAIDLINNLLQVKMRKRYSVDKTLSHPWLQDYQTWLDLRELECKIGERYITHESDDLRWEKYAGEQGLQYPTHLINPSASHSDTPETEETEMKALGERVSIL
# Autophagy HCS: autophagy modulators in MEF cells, primary screen, imaging, high-content, MEF GFP-LC3 | calls only at 10 µM (by protocol) | hit rate 0.98% among 190,000 | MEF GFP-LC3 puncta imaging; test concentration mostly 10 µM;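 active = percentage of spot-positive cells more than 3 SD above its plate mean, without a fluorescence outlier flag or 80% toxicity; inconclusive = no clear call, values can overlap the other calls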;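 also: spot-positive cell cutoff set from DMSO-treated cells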
# Insulin prom inh: inhibitors of insulin promoter-driven GFP, primary screen, imaging, TRM-6 cells, eGFP reporter, cell count; reporter expression induced with tamoxifen; inhibition, % at 2 µM; hit rate 0.9% among 130,000; AID 1273, 2008;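 active = inhibition above the mean plus 3 SD, with well images judged a real hit on visual review, cut at about 60% in these data, passing the limit was not always enough; inconclusive = inhibition over the cutoff but images rejected on review; inactive = inhibition not above the cutoff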
# Ins promoter up: insulin promoter activators in MIN6 cells, imaging, high-content screening, mouse beta cells | hit rate 0.3% among 190,000 | AID 1625, 2009 | MIN6 insulin promoter-GFP reporter; stronger effect = higher value | z-score at 5 µM;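 active = z-score above 3 at 5 µM with at least 500 cells counted in the well; inconclusive = wells under 500 cells, flagged as cytotoxic or low count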
# Arbovirus inh: antivirals against arbovirus infection, primary screen, cell-based, full library, 10K replicate subset; arbovirus infection cell-based antiviral screen; inhibition, % at 10 µM; hit rate 0.37% among 200,000; in the data active = inhibition above about 30%
# RBBP9 inhibitor: human RBBP9 inhibitors, primary screen, biochemical, fluorescence polarization, FP-Rh probe, HTS. hit rate 0.2% among 220,000. recombinant RBBP9. inhibition, % at 7.94 µM. AID 1515, 2009. Serine hydrolase RBBP9 (Homo sapiens), O75884;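 active = inhibition above the campaign mean of all tested compounds plus 3 SD, cut at about 14% in these data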;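 also: plate controls were DMSO wells with RBBP9 for no effect and wells lacking RBBP9 protein for full effect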
#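 system = RBBP9 protein | input = RBBP9 at 2.5 µM in dispensed solution, before mixing | measured by = fluorescence polarization (mP), excitation 525 nm, emission 598 nm | incubation = enzyme-compound preincubation 30 min, then probe labeling 45 min, 25 °C | buffer or medium = Tris-NaCl-Pluronic buffer, pH 8.0 | compound = single dose 7.94 µM | also added = FP-Rh probe, 375 nM dispensing solution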
# Active calls of the source: *; i = inactive; ? = inconclusive; . = not tested or not shown; + = active, no number. An excerpt weighted towards active compounds, which were near 2.1% of everything screened.
SMILES,PKD1 kinase inh,Autophagy HCS,Insulin prom inh,Ins promoter up,Arbovirus inh,RBBP9 inhibitor
CC1OC23CCCCC2C(C#N)(C(=N)O3)C1(C#N)C#N (stereo not given),-5,i,77*,0.76,2,9
Cc1ccc(C)c(N(CC(=O)N/N=C/c2ccc(-c3ccc([N+](=O)[O-])cc3)o2)S(=O)(=O)c2ccccc2)c1,2,+,.,-1,8,-9
S=C(Nc1ccc2cn[nH]c2c1)Nc1ccccc1Cl,6,i,64*,0.71,1,-2
Cc1cc(C)n2c(SCc3ccc(Br)cc3)nnc2n1,.,.,.,-1.1,.,-5
CCOCCCNC(=O)Cc1ccc(F)cc1,2,i,27,0.23,-1,0
CN(CC(O)COc1ccc(OCC(O)CN(C)C2CCCCC2)cc1)C1CCCCC1 (stereo not given),-2,+,-3,0.07,-25,-6
Cc1nc([N+](=O)[O-])nn1C12CC3CC(CC(Cl)(C3)C1)C2,4,i,37,-0.08,0,-1
Cc1cccc(C)c1-n1c(C)cc(/C=N\Nc2ccc([N+](=O)[O-])cn2)c1C,-5,+,-67,.,-10,-11
CC(=O)c1ccc(OCCCC(=O)n2nnc3ccccc32)cc1,-7,+,.,0.4,1,1
O=C(c1ccc(Cl)nc1)N1CCc2ccccc2C1,-2,i,17,-0.08,1,-5
CC(=O)Nc1cc(S(=O)(=O)Nc2ccc(C)cc2)c(C)cc1C,-7,i,-11,.,-1,-7
Cc1ccc(NC(=S)NC(=O)c2ccccc2)cc1NC(=S)NC(=O)c1ccccc1,.,.,.,-0.03,.,-2
CCN1C(=O)/C(=C2/C=Cc3ccccc3N2C)OC1=S,2,i,-17,0.83,5,-5
Cc1ccc(O)c(-c2cc(C(=O)Nc3ccc(S(=O)(=O)Nc4nc(C)cc(C)n4)cc3)[nH]n2)c1,2,i,17,-0.11,35*,-19
O=c1[nH]c(=O)n(Cc2ccccc2)c2nc(-c3ccc(Oc4ccc(F)cc4)c([N+](=O)[O-])c3)n(CCO)c12,6,i,74*,0.18,-33,-8
O=C(Cc1csc(Nc2nc(=S)[nH]c3ccccc23)n1)NCCCN1CCN(c2ccccc2F)CC1,0,+,-7,-0.46,-7,-6
FC(F)(F)c1ccc(/C=N/N2CCN(Cc3cccc4ccccc34)CC2)cc1,0,i,-4,-0.41,11,-3
Cc1ccc(S(=O)(=O)NC2=NCN(CCOC(=O)c3ccccc3)CN2)cc1,-9,i,16,0.88,3,-5
Cc1ccc(-n2nnnc2-c2ccccc2)cc1,-7,i,-67,-0.85,-12,-11
O=C(CSc1ccc2nnc(-c3ccccn3)n2n1)Nc1nccs1,-4,i,-18,-0.69,5,-5
CCC1=NN2C(=N)/C(=C\c3cccn3-c3ccc(OC)cc3)C(=O)N=C2S1,-1,i,50,-0.3,30,-13
COC(=O)c1ccccc1NC(=O)CN1CCC(NC(=O)c2ccccc2C)CC1,-5,i,.,-0.5,83*,-6
COc1ccc(N2CCN(c3ccc(N4C(=O)CC(C)C4=O)cc3[N+](=O)[O-])CC2)cc1 (stereo not given),-3,i,77*,0.05,0,-9
CS(=O)(=O)c1nc(-c2cccs2)cc(C(F)(F)F)n1,3,+,7,0.54,-26,-1
N#C/C(=N\Nc1ccc(Cl)cc1)C(=O)c1ccccc1,0,i,0,-0.76,-20,1
SMILES,PKD1 kinase inh,Autophagy HCS,Insulin prom inh,Ins promoter up,Arbovirus inh,RBBP9 inhibitor
O=C(Nc1cc(F)cc(F)c1)c1ccc(NCCc2ccccc2)c([N+](=O)[O-])c1,-9,i,-22,.,-10,-8
CCOC(=O)N1CCN(C(=O)CSc2ccc(-c3ccncc3)nn2)CC1,2,i,75*,-1.1,10,-11
COc1ccc(CNC(=O)C(C#N)c2nc3ccccc3nc2N2CCN(C)CC2)cc1 (stereo not given),0,i,-15,-0.78,2,-4
Cc1ccc(NC(=O)/C(=C/C=C/c2ccccc2)NC(=O)c2ccccc2)cc1,0,i,.,-0.45,30*,-5
Cc1cc(C)n2c(SCc3c(C)noc3C)nnc2n1,-1,i,80*,0.27,1,-7
S=C(Nc1ccc(Cl)cc1)NN1CCOCC1,1,i,.,-0.67,1,-2

# Screening results as filed in PubChem.
